Assay outcomes: PubChem, Broad Institute
S100A4 inh HTS = blocks human S100A4 binding to myosin IIA peptide | P26447 | S100A4/TAMRA-MyoIIA peptide fluorescence polarization | actives 0.14% (n = 360,000) | inhibition, % at 10.7 µM;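 active means mean inhibition of at least 70% across replicates, with every replicate also reaching that level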
Target sequence (P26447 whole entry, looked up): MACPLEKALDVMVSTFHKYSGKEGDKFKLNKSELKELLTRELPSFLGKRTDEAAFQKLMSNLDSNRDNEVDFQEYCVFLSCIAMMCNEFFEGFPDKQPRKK
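System – human S100A4 monomer protein, biochemical binding assay · Buffer or medium – Calcium-containing HEPES buffer, pH 7.2 · Timing – 5 min between mix addition and reading · Also added – TAMRA-labelled myosin IIA heavy-chain peptide probe, 5 nM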
ARNT-TACC3 inh = disrupts binding between human ARNT and TACC3 | Q9Y6A5 | AlphaScreen His-ARNT PAS-B/GST-TACC3 binding, luminescence; TACC3 fragment carries E629A point mutation | inhibition, % at 9.99 µM | actives 0.66% (n = 390,000);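 active means mean inhibition of replicates at least 50% and at least half of replicates each reaching 50%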;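 further: 0% = complete ARNT plus TACC3 wells and 100% = ARNT alone without TACC3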
ERAP1 inh = inhibitors of human ERAP1 aminopeptidase. recombinant ERAP1, Leu-AMC fluorescence, 60 min. actives 0.15% (n = 340,000). inhibition, % at 10.7 µM;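 active means mean replicate inhibition of at least 30%, or all replicates individually reaching that 30% level; inactive means mean below 30% and not every replicate reaching it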;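 further: 0% = neutral control wells and 100% = L-leucinethiol positive control wells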
Casp6 inh = blocks human caspase-6 cleavage activity | P55212 | purified caspase-6, Z-VEID-R110 cleavage fluorescence | inhibition, % at 12.5 µM | actives 0.53% (n = 350,000);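 active means mean inhibition across replicates at least about 35%, with every replicate also reaching that limit, limit read from the data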;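 further: 0% = median of neutral control wells and 100% = no fluorescence left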
Target sequence (P55212 24-179 limits assumed): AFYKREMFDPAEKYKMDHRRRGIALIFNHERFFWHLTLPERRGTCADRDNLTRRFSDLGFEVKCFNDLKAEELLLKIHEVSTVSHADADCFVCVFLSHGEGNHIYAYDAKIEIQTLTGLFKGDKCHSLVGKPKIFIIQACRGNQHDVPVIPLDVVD
Target sequence (P55212 194-293 limits assumed): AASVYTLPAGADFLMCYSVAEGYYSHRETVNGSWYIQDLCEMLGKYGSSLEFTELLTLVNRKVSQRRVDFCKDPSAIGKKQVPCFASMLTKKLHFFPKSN
PGC1a acetyl inh = PGC1a acetylation modulation, inhibitor mode | U2OS PGC1a acetylation, AlphaScreen anti-acetyl-lysine; with virally co-expressed GCN5 acetyltransferase | inhibition, % at 15.6 µM | actives 0.17% (n = 350,000);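 active means every replicate shows inhibition of at least 40%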;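 further: 0% = neutral control wells and 100% = positive control wells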
rRNA inh HTS = selective bacterial rRNA inhibition in E. coli | E. coli WT GFP vs humanized-ribosome RFP mutants, fluorescence, 24 h; active compounds read low; DMSO median 0, no signal -100 | AID 720706 | actives 1.6% (n = 350,000) | GFP signal change (wild-type ribosome), % (concentration not given with the values);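 active means significant combined selectivity score with lowered wild-type GFP, culture density cut under 30%, mutant RFP and density less affected; inactive means any of these conditions unmet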
Active calls of the source: *. A selection: hits, their analogues and other compounds. The true share with any hit is near 2.4%.

C[C@H](CO)N1C[C@H](C)[C@@H](CN(C)CC2CCOCC2)Oc2ncc(C#Cc3ccccc3)cc2C1=O was read as S100A4 inh HTS -0.3, ARNT-TACC3 inh 2.2, ERAP1 inh -0.2, Casp6 inh -2.3, PGC1a acetyl inh -6.0 and rRNA inh HTS 2.6.
`C=CCSc1nnc(-c2cc3c(-c4ccccc4)nn(C)c3s2)n1C` gave ARNT-TACC3 inh 48.0* and PGC1a acetyl inh 2.3.
Screening COc1ccc(CN(C)C[C@@H]2OCCCC[C@@H](C)Oc3ccc(NC(=O)Nc4ccccc4)cc3C(=O)N([C@H](C)CO)C[C@@H]2C)cc1 returned ARNT-TACC3 inh -16.1, PGC1a acetyl inh 6.6 and rRNA inh HTS 2.0.
COc1cccc(Nc2nc(N)c([N+](=O)[O-])c(NCc3ccccc3)n2)c1 was read as S100A4 inh HTS 3.6, ARNT-TACC3 inh 2.1, ERAP1 inh -2.7, Casp6 inh -0.1, PGC1a acetyl inh 5.2 and rRNA inh HTS -33.8*.
`CO[C@H]1CN(C)C(=O)c2cc(NC(=O)c3cc(C)on3)ccc2OC[C@H](C)N(C(C)=O)C[C@@H]1C` gave S100A4 inh HTS 43.9, ARNT-TACC3 inh 10.9, ERAP1 inh -1.0, Casp6 inh -0.3, PGC1a acetyl inh 4.5 and rRNA inh HTS 0.4.
For COCCn1c(SCC(=O)Nc2ccccc2OC)nc2c([nH]c3ccccc32)c1=O the results were S100A4 inh HTS 0.4, ARNT-TACC3 inh 1.3, ERAP1 inh -0.8, Casp6 inh 69.9* and rRNA inh HTS 1.7.
For NNC(=O)CSCc1nc(-c2ccc(Cl)cc2)cs1 the results were S100A4 inh HTS -3.0, ERAP1 inh 1.9, Casp6 inh -0.4, PGC1a acetyl inh 4.4 and rRNA inh HTS -27.4*.
Screening CC1(C)SC2C(C(=O)O)N=C(Cc3ccccc3)N2C1C(=O)O (stereo unspecified) returned S100A4 inh HTS 0.7, ARNT-TACC3 inh 70.6*, ERAP1 inh 9.6, Casp6 inh 4.1, PGC1a acetyl inh 17.9 and rRNA inh HTS 7.8.
For c1cn(CCCNC2=NCCCCC2)cn1 the results were ARNT-TACC3 inh 96.8* and PGC1a acetyl inh -8.7.
`COC1=C(Nc2ccccc2)C(=O)c2ccccc2C1=O` gave ARNT-TACC3 inh 46.1*.
For CN(C)c1cccc(C(=O)OCC(=O)N2CCc3ccccc3C2)c1 the results were S100A4 inh HTS 1.8, ARNT-TACC3 inh 3.8, ERAP1 inh 4.2, Casp6 inh 1.8, PGC1a acetyl inh 2.8 and rRNA inh HTS -30.1*.
For Cc1nc(N2CCCCC2)sc1C(=O)c1ccc(SCCO)c([N+](=O)[O-])c1 the results were S100A4 inh HTS 0.1, ARNT-TACC3 inh 6.9, ERAP1 inh -5.7, Casp6 inh -0.4, PGC1a acetyl inh 22.1 and rRNA inh HTS -20.2*.
Screening Cc1cc(C)n(CCNC(=O)C2CCC(=O)N(Cc3ccc(Cl)cc3)C2)n1 (stereo unspecified) returned S100A4 inh HTS 24.5, ARNT-TACC3 inh -3.0, ERAP1 inh 0.4, Casp6 inh 63.3*, PGC1a acetyl inh 5.2 and rRNA inh HTS 6.8.
For Nn1c(SCCOc2ccc(Cl)cc2)nnc1-c1cccnc1 the results were S100A4 inh HTS 2.1, ARNT-TACC3 inh 6.0, ERAP1 inh 47.1*, Casp6 inh -2.6 and PGC1a acetyl inh 8.2.
`COCC#Cc1cnc2c(c1)C(=O)N([C@H](C)CO)C[C@@H](C)[C@H](CN(C)Cc1ccc(F)cc1)O2` gave S100A4 inh HTS 10.6, ARNT-TACC3 inh -3.9, ERAP1 inh 1.3, Casp6 inh 0.2, PGC1a acetyl inh -14.8 and rRNA inh HTS -2.0.
Cc1ccc(NC(=O)C2CCN(c3cnccn3)CC2)cc1 was read as S100A4 inh HTS 9.8, ARNT-TACC3 inh -7.1, ERAP1 inh 1.7, Casp6 inh -1.6, PGC1a acetyl inh 6.4 and rRNA inh HTS 2.0.
Screening O=C(NC1CCCC1)[C@H]1[C@H](CO)[C@H]2Cn3c(ccc(-c4cccnc4)c3=O)[C@@H]1N2CCc1ccccc1 returned S100A4 inh HTS 63.6, ARNT-TACC3 inh -3.3, ERAP1 inh -2.2, Casp6 inh 2.4 and rRNA inh HTS -1.7.
`Cc1nnc(NC(=O)c2cc(-c3ccco3)nc3ccccc23)s1` gave S100A4 inh HTS -7.6, ARNT-TACC3 inh 2.6, ERAP1 inh -4.9, Casp6 inh 53.1*, PGC1a acetyl inh -6.1 and rRNA inh HTS -7.1.
O=C(CCl)N=c1sccn1Cc1ccc(Cl)cc1Cl was read as S100A4 inh HTS 1.1, ARNT-TACC3 inh -11.0, ERAP1 inh -1.4, Casp6 inh 10.4, PGC1a acetyl inh 65.8* and rRNA inh HTS -24.1.
Oc1ccc(Br)cc1CNc1nccs1 was read as S100A4 inh HTS -1.3, ARNT-TACC3 inh -8.5, ERAP1 inh -1.4, Casp6 inh -2.6, PGC1a acetyl inh -1.9 and rRNA inh HTS 3.5.
CCOc1cc(/C=N/Nc2nn3cnnc3c3ccccc23)ccc1O was read as S100A4 inh HTS 10.7, ARNT-TACC3 inh 57.0*, Casp6 inh -1.0, PGC1a acetyl inh -2.9 and rRNA inh HTS 6.2.
`CO[C@@H]1CN(C)C(=O)c2cc(NC(=O)c3ccccc3)ccc2OC[C@H](C)N(C)C[C@@H]1C` gave S100A4 inh HTS -2.5, ARNT-TACC3 inh -8.3, ERAP1 inh 0.9, Casp6 inh 1.5, PGC1a acetyl inh -19.9 and rRNA inh HTS 2.2.
CO[C@H]1CN(C)C(=O)c2ccc(NS(C)(=O)=O)cc2OC[C@H](C)N(Cc2cccnc2)C[C@H]1C was read as S100A4 inh HTS 1.7, ARNT-TACC3 inh 10.5, ERAP1 inh 4.4, Casp6 inh -1.2, PGC1a acetyl inh -2.2 and rRNA inh HTS -0.9.
`O=C(/C=C/c1ccco1)Nc1scc(-c2ccccc2)c1C(=O)O` gave S100A4 inh HTS -0.5, ARNT-TACC3 inh 0.7, ERAP1 inh 12.0, Casp6 inh 44.1*, PGC1a acetyl inh 9.7 and rRNA inh HTS -33.9*.
O=C(N/N=C/c1cc(Br)c(Br)o1)C(O)c1ccccc1 (stereo unspecified) was read as S100A4 inh HTS -0.7, ARNT-TACC3 inh 3.7, ERAP1 inh 0.7, Casp6 inh 40.1*, PGC1a acetyl inh 11.5 and rRNA inh HTS 16.0.
C[C@@H]1CN([C@H](C)CO)C(=O)Cc2cc(NC(=O)CCC(F)(F)F)ccc2O[C@H]1CN(C)Cc1ccc(Oc2ccccc2)cc1 was read as ARNT-TACC3 inh -21.0, PGC1a acetyl inh -3.8 and rRNA inh HTS -8.1.
For Cc1ccsc1-c1n[nH]c(=S)n1C1CCCCC1 the results were S100A4 inh HTS -2.9, ARNT-TACC3 inh -38.9, ERAP1 inh 3.1, Casp6 inh 1.7 and rRNA inh HTS -40.8*.
